Measured values taken from the EternaBench riboswitch data.

System: MS2 coat protein
Test: apparent Kd, MS2 coat protein; higher = weaker binding; RNA-MaP array; FMN 200 µM where present
In short: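 Designs were transcribed by stalled E. coli RNA polymerase on Illumina sequencing-chip clusters. They were titrated with SNAP-549-labelled MS2 coat protein from 0.7 or 1.5 nM, doubling to 3 µM, in 100 mM Tris-HCl pH 7.5, 80 mM KCl, 4 mM MgCl2, BSA, DTT, yeast tRNA and Tween-20, without and then with constant ligand. The apparent Kd is the median of filtered per-cluster fits after normalisation of green signal to red-channel RNA signal and control-cluster median Fmax.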

[1] = designed as: OFF switch for flavin mononucleotide, no ligand
[2] = ligand present: flavin mononucleotide, designed as: OFF switch for flavin mononucleotide
[3] = designed as: ON switch for flavin mononucleotide, no ligand
[4] = ligand present: flavin mononucleotide, designed as: ON switch for flavin mononucleotide

Row | Sequence | apparent Kd [1] [nM] | apparent Kd [2] [nM] | apparent Kd [3] [nM] | apparent Kd [4] [nM]
1 | GUGAUCUGAGUGAGGAUAUCCUUUAAGUAAUUGCAGGAGAAGGCACAUGAGGAUCACCCAUGUACAUCUUCGCG | 36.1 | 119 | – | –
2 | UGUGGGAGCAGAGGAUAUUACAUGAGGAUCACCCAUGUAUGAACCAAUAGCUGGAAACAGCAAUGUAAGAAGGCUGCUCCGACA | 13 | 165 | – | –
3 | UAGGCGAACAUGAGGAUCACCCAUGUACGCGGUAUAUGAGCGAGAAGGGUAUGAUGUGUGGUCCUACAGGAUAUCGCUAAUAAA | – | – | 26.2 | 6.52
4 | AAACAUGUCCGAGGAUAUCUGGAAACAUUUUCAAGAGAAGGCGGACAUGAGGAUCACCCAUGUCUCUCCUCAUCAAGUACAAAU | 7.33 | 46.3 | – | –
5 | UGGUACAUGGGAGGAUAUCCUCAAACAUGAGGAUCACCCAUGUAAAAUUAUAAGCCGAAAGGCAUGGAGAAGGCCCAUGUACCU | – | – | 119 | 17
6 | AGAUUGAAUGAGGAUAUCGAAGCGGGUACGAAGCGAGAAGGCAUGACAUGAGGAUCACCCAUGUAGUGUGGGUU | 465 | 435 | – | –
7 | CCGGAAAAGGAGGAUAUAGGAGUCGAUAGACACCUAGAAGGUCUGACAUGAGGAUCACCCAUGUGUCCUACCGG | 21.2 | 30.2 | – | –
8 | GUGCGGUGAGGAUAUACGUAGGUGAAAAUCUGUGUGCUCCUACAUGAGGAUCACCCAUGUAGAAGGCAUGUCAC | 15.5 | 27.8 | – | –
9 | GUAGAGUAAGGAUAUAGUGAAUAGGAUAGAAUGGUUAGAAACUAGAAGGUACAUGAGGAUCACCCAUGUAAUGU | 23.6 | 21.2 | – | –
10 | GUGUGCUGAGGAUAUACAGAGGAAGAUAAGAUAAGAUAAUGACAUGAGGAUCACCCAUGUAGAAGGCAGAGUGU | 29.7 | 42.4 | – | –
11 | GGAGACCUCACAGGAUAUGCUGGACUUUGUCCAGCAGAAGGGUGAACAUGAGGAUCACCCAUGUGGUCUUCCAAAAUAUUUAAU | – | – | 693 | 280
12 | CCAAGGAGAGGAUAUACACGGUUAUGGCCUCUUGAGUGGCGACAUGAGGAUCACCCAUGUAGAAGGCUCAGGGC | 20.2 | 57.4 | – | –
13 | CCGAGUAGCGCAGGAUAUGACUUGGUUGUUUGGUCAGAAGGGUGAUUCUCGGUAAGAAACAGGACAUGAGGAUCACCCAUGUCA | – | – | 102 | 24.9
14 | AUGCUAGUGUGAGGAUAUUAGGCUACAUGAGGAUCACCCAUGUUGAUCAUGAGGAUCACCCAUGAUAAGAAGGUACAUUAGCAU | 88.1 | 108 | – | –
15 | GCAUUUGAGCAGGAUAUAGCCUGAACAUAAUGGUUAGAAGGGCUCACAUGAGGAUCACCCAUGUGGUGUCCUAA | 12.8 | 36 | – | –
16 | AAAACAUGAGGAUCACCCAUGUAAAGAACGGUUAAUAAAUGUGAGGAUAUACUAAAAUUUUCGUAGUAGAAGGCACUGGGUACA | – | – | 22.2 | 24.8
17 | GUCACGAAUGUAGGAUAUCGAGUGGAUAACACUCGAGAAGGACAUGAGGAUCACCCAUGUACUAUGAAAGAUAAUAAACGUGAC | 14.4 | 20.4 | – | –
18 | CUUUAGUGAGGAUAUCAGUAGUAGAACAAUAGUACUACUACUGAGAAGGCACAUGAGGAUCACCCAUGUUCCUC | 31 | 157 | – | –
19 | AAACAUGUCCGAGGAUAUCUGAGAUCAUUUUCAAGAGAAGGCGGACAUGAGGAUCACCCAUGUCUCUCCUCAUCAACUCCAAAU | 18.8 | 136 | – | –
20 | GGAGACCUCACAGGAUAUGCUGGACUUUGUCCAGCAGAAGGGUGAAUACAUGAGGAUCACCCAUGUGGUCUCCAAAUAUUUAAU | – | – | 1170 | 75.3
21 | AACAAGUGAGGAUAUGAUAAUACAACAAACAAACAUCUACAUCAGAAGGCACAUGAGGAUCACCCAUGUUAAUC | 22 | 27.2 | – | –
22 | UGUCGGAGCAGAGGAUAUUACAUGAGGAUCACCCAUGUAUAAACCAAUAGCUGGAAACAGCAAUGUAAGAAGGCUGCUCCGACA | 5.28 | 10.1 | – | –
23 | UUUUCUACUGAGGAUAUUAUAUUACCCGACUGAUAAGAAGGCAGUACAUGAGGAUCACCCAUGUGGGUAGCCAU | 21.8 | 31 | – | –
24 | ACUGUUUGAUUCCUCUUAUACAUGAGGAUCACCCAUGUUAUCGAGGAUAUGCAUUAGAGUGUUUGGCAGAAGGCGAUGUAAUUG | 6.9 | 23.4 | – | –

Row | Sequence | apparent Kd [1] [nM] | apparent Kd [2] [nM] | apparent Kd [3] [nM] | apparent Kd [4] [nM]
25 | AGUUUUGUACAUGAGGAUCACCCAUGUUAAUAUGUGGUAGUCAGAAGGCAUUGUUAGAGUUUAAAUGAGGAUAUGAAUAUUCAG | – | – | 72.8 | 33
26 | AGUCGGAGCAGAGGAUAUUACAUGAGGAUCACCCAUGUAUAAAGAUCAAGCUGGAAACAGCAAUGUAAGAAGGCUGCUCCGACA | 57.4 | 321 | – | –
27 | GCACUGACAGGAUAUACAUGAGGAUCACCCAUGUGACCCUUAGAGUACUCGCGUACUCGUAGAAGGGUCUGUGC | 36 | 105 | – | –
28 | GCACGAGACUAAGGAUAUGGUGUACCUACAUGAAACAUGAGGAUCACCCAUGUAGUAAGUAUGAUUCAGAAGGUAGAGACGUGC | – | – | 30.4 | 18.3
29 | AUCCAGCGAGGAUAUACAUAGUUUUUUUCGUUUUGUCUCGAACAUGAGGAUCACCCAUGUAGAAGGUGCUUCAC | 72.5 | 67.2 | – | –
30 | AGAUGACAAAGUCAUCUCGCUUUGACAUGAGGAUCACCCAUGUAGGAUAUAUUACUCAAAGAGUAAUAGAAGGACAUGUGUCUG | 49 | 155 | – | –
31 | GUAAGUCAUGUAGGAUAUCCGAGGCGAAGCGUUGGAGAAGGACAUGAGGAUCACCCAUGUUCUAGCGUCUGAGUACAGAUGCAG | 29.4 | 104 | – | –
32 | GGGCACGGAGGAUAUACAUGAGGAUCACCCAUGUGAUUAGGGCAGUACUUGCCGAUCCGUAGAAGGUUGGCCGA | 26.1 | 26.8 | – | –
33 | GAUGGCGUCCAAGGAUAUCCUGACCGUUAACAUGAGGAUCACCCAUGUUGCCUAAAGGCGGCAUAGGAGAAGGUGGUACUCUGA | – | – | 111 | 155
34 | CCAUAACUGUGAGGAUAUUGUUGCGUUUAGUGACGAGAAGGCAUUCAUGUGAUAUAUACAUACAUGAGGAUCACCCAUGUUGUA | – | – | 31 | 25.5
35 | GUGCUUUGGGAGAAGGCCGUAUGCAAAGCAUACGGAGGAUAUUCAUACCGGAAACGGACAUGAGGAUCACCCAUGUGGCACAAA | – | – | – | 44.6
36 | AAAGAAGCACUUGGAACCGGACAAUGAGAAGGCCACGCACAUGAGGAUCACCCAUGUAAAGCUAUGGAGGAUAUCAUGAUGGAU | – | – | 46.4 | 6.73
37 | GUGCCGUUGGCUCGACGACCGCUGCAGGAUAUCACAUGAGGAUCACCCAUGUGACUCUGCCCAUGUGAGAAGGGCGGCUGUGUG | 18.9 | 34.7 | – | –
38 | UUAAGUCAUGUAGGAUAUCCGAGGCGAAGCGUUGGAGAAGGACAUGAGGAUCACCCAUGUUCUAGCGUCUGAGUACAGAUGCAG | 29.5 | 94.7 | – | –
39 | AAGGAUCGAGGAUAUACAUAGAUACAGAUACAUGUAGACGUACAUGAGGAUCACCCAUGUAGAAGGCGAUUAUA | 72.6 | 220 | – | –
40 | GUGUAGUCAGGAUAUACAUAGGAAGAGAAGAGAAGAGAAGGACAUGAGGAUCACCCAUGUAGAAGGGACAGUGU | 46.7 | 40.9 | – | –
41 | CCCGCCAUACAGAAGGGAAACAUGAGGAUCAGCCGCGACAUGAGGAUCACCCAUGUUUACCUAUUUCAGGAUAUGUACACUCCC | – | – | 470 | 225
42 | ACGACGAAAGUCGAACGAUGUACGAGAAGGACAUGAGGAUCACCCAUGUUAUCUGUAAUAGACAUGUAGGAUAUCGUACAUCGA | 8.26 | 26.6 | – | –
43 | GCGUGAAAUGUAGGAUAUGACACAGGAAACUGGUCAGAAGGACAUGAGGAUCACCCAUGUAAAAUGUUCAAGAAUAACACAUGC | 30.3 | 87 | – | –
44 | CGAGGGUGGGACCCACGCUUUCGACAUGAGGAUCACCCAUGUAAGGAUAUCGCGGCCUACCAUAGCGAGAAGGUACGUGCGGGU | 13 | 25.9 | – | –
45 | CUAUGAGCGAUAGGAUAUACUGAGAUUGAGUGGGUAGAAGGAUCGAUAGUGUAGAAGACAUGAGGAUCACCCAUGUUACGGGCC | – | – | 188 | 186
46 | CGAUAUGAUGCAGGAUAUCUAUCUUGAAUGAGGAGAGAAGGGCAUAGGGAGACAUAAGCCUUAUUACAUGAGGAUCACCCAUGU | 12.9 | 12 | – | –
47 | AACUGACAUGAGGAUCACCCAUGUCAGGAUAUGACUUGAUAGAAAAUAAAAUAUCAUGUCAGAAGGGACAUGGG | 20.2 | 18.5 | – | –
48 | CCGGAAACGGGUAGCCUGACAUGAGGAUCACCCAUGUGAUCCAAGGAUAUGGAUCCUAAUUGGAUCCAGAAGGUGGUUGGCUAC | – | – | 76.7 | 1200
